Test results taken from ChEMBL document CHEMBL1154716, “Synthesis of some new S-triazine based chalcones and their derivatives as potent antimicrobial agents” (2010).
Converted amounts (≈) assume the structure as drawn. The source made the active and inactive calls. No cut-off for these calls is given here.

What was measured:
Enterobacter cloacae [1] = assay: Antimicrobial activity against Enterobacter cloacae at 1 umol/spot after 18 hrs by TLC-bioautographic method; type: functional
Procedure, shortened: (§1)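 TLC bioautography. Samples are spotted on silica gel TLC plates, then sprayed with bacteria (1.0 × 10^5 cfu/ml) in tryptic soy broth. Plates are incubated 18 h at 37 C and sprayed with 3% aqueous p-iodonitrotetrazolium violet. After a further 3 h, growth is stopped with 70% EtOH. White zones on a pink background are scored as inhibition-zone diameter with standard errors.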

Listeria monocytogenes [2] = assay: Antimicrobial activity against Listeria monocytogenes after 24 hrs by microdilution technique; type: functional
Procedure, shortened: (§2)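 Broth microdilution in LB medium. Inoculum is 1.0 × 10^4 cfu per well, from a saline-adjusted suspension of 1.0 × 10^5 cfu/ml. Compounds are dissolved in DMSO. Incubated 24 h at 28 C. MIC is the lowest concentration with no visible growth under a binocular microscope. MBC is read by subculture into fresh broth for 72 h, with no growth taken as 99.5% kill. OD is read at 655 nm.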

Pseudomonas aeruginosa [3] = assay: Antimicrobial activity against Pseudomonas aeruginosa at 1 umol/disk after 24 hrs by disk diffusion assay; type: functional
Procedure, shortened: (§3)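 Disc diffusion on 4 mm filter discs. Bacteria are grown overnight in LB at 28 C, then adjusted in saline to 1.0 × 10^5 cfu/ml. The suspension is mixed into top agar over peptone agar plates. Plates are incubated 24 h at 28 C, and growth-inhibition zone diameter is measured. Streptomycin and ampicillin controls are applied from a 1 mg/ml stock. Tests are done in duplicate.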

Escherichia coli [4] = assay: Antimicrobial activity against Escherichia coli at 1 umol/disk after 24 hrs by disk diffusion assay; type: functional; procedure, shortened: as §3
Bacillus cereus [5] = assay: Antimicrobial activity against Bacillus cereus at 1 umol/disk after 24 hrs by disk diffusion assay; type: functional; procedure, shortened: as §3
Salmonella typhimurium [6] = assay: Antimicrobial activity against Salmonella Typhimurium at 1 umol/spot after 18 hrs by TLC-bioautographic method; type: functional, Salmonella enterica subsp. enterica serovar Typhimurium; procedure, shortened: as §1
Staphylococcus aureus [7] = assay: Antimicrobial activity against Staphylococcus aureus at 1 umol/disk after 24 hrs by disk diffusion assay; type: functional; procedure, shortened: as §3
Listeria monocytogenes [8] = assay: Antimicrobial activity against Listeria monocytogenes at 1 umol/spot after 18 hrs by TLC-bioautographic method; type: functional; procedure, shortened: as §1
Listeria monocytogenes [9] = assay: Antimicrobial activity against Listeria monocytogenes at 10 ug/disk after 24 hrs by disk diffusion assay; type: functional; procedure, shortened: as §3
Bacillus cereus [10] = assay: Antimicrobial activity against Bacillus cereus at 10 ug/disk after 24 hrs by disk diffusion assay; type: functional; procedure, shortened: as §3
Escherichia coli [11] = assay: Antimicrobial activity against Escherichia coli at 10 ug/disk after 24 hrs by disk diffusion assay; type: functional; procedure, shortened: as §3
Enterobacter cloacae [12] = assay: Antimicrobial activity against Enterobacter cloacae at 10 ug/disk after 24 hrs by disk diffusion assay; type: functional; procedure, shortened: as §3
Salmonella typhimurium [13] = assay: Antimicrobial activity against Salmonella Typhimurium at 1 umol/disk after 24 hrs by disk diffusion assay; type: functional, organism-based; conditions: Salmonella enterica subsp. enterica serovar Typhimurium; procedure, shortened: as §3
Pseudomonas aeruginosa [14] = assay: Antimicrobial activity against Pseudomonas aeruginosa at 1 umol/spot after 18 hrs by TLC-bioautographic method; type: functional; procedure, shortened: as §1
Staphylococcus aureus [15] = assay: Antimicrobial activity against Staphylococcus aureus at 10 ug/disk after 24 hrs by disk diffusion assay; type: functional; procedure, shortened: as §3
Escherichia coli [16] = assay: Antimicrobial activity against Escherichia coli at 1 umol/spot after 18 hrs by TLC-bioautographic method; type: functional; procedure, shortened: as §1
Micrococcus flavus [17] = assay: Antimicrobial activity against Micrococcus flavus at 10 ug/disk after 24 hrs by disk diffusion assay; type: functional; procedure, shortened: as §3
Escherichia coli [18] = assay: Antimicrobial activity against Escherichia coli after 24 hrs by microdilution technique; type: functional; procedure, shortened: as §2
Micrococcus flavus [19] = assay: Antimicrobial activity against Micrococcus flavus at 1 umol/spot after 18 hrs by TLC-bioautographic method; type: functional; procedure, shortened: as §1
Pseudomonas aeruginosa [20] = assay: Antimicrobial activity against Pseudomonas aeruginosa at 10 ug/disk after 24 hrs by disk diffusion assay; type: functional; procedure, shortened: as §3
Pseudomonas aeruginosa [21] = assay: Antimicrobial activity against Pseudomonas aeruginosa after 24 hrs by microdilution technique; type: functional; procedure, shortened: as §2
Salmonella typhimurium [22] = assay: Antimicrobial activity against Salmonella Typhimurium at 10 ug/disk after 24 hrs by disk diffusion assay; type: functional, organism-based; conditions: Salmonella enterica subsp. enterica serovar Typhimurium; procedure, shortened: as §3
Enterobacter cloacae [23] = assay: Antimicrobial activity against Enterobacter cloacae at 1 umol/disk after 24 hrs by disk diffusion assay; type: functional; procedure, shortened: as §3
Micrococcus flavus [24] = assay: Antimicrobial activity against Micrococcus flavus after 24 hrs by microdilution technique; type: functional; procedure, shortened: as §2
Listeria monocytogenes [25] = assay: Antimicrobial activity against Listeria monocytogenes at 1 umol/disk after 24 hrs by disk diffusion assay; type: functional; procedure, shortened: as §3
Staphylococcus aureus [26] = assay: Antimicrobial activity against Staphylococcus aureus at 1 umol/spot after 18 hrs by TLC-bioautographic method; type: functional; procedure, shortened: as §1
Bacillus cereus [27] = assay: Antimicrobial activity against Bacillus cereus at 1 umol/spot after 18 hrs by TLC-bioautographic method; type: functional; procedure, shortened: as §1
Enterobacter cloacae [28] = assay: Antimicrobial activity against Enterobacter cloacae after 24 hrs by microdilution technique; type: functional; procedure, shortened: as §2
Bacillus cereus [29] = assay: Antimicrobial activity against Bacillus cereus after 24 hrs by microdilution technique; type: functional; procedure, shortened: as §2
Salmonella typhimurium [30] = assay: Antimicrobial activity against Salmonella Typhimurium after 24 hrs by microdilution technique; type: functional, Salmonella enterica subsp. enterica serovar Typhimurium; conditions: Salmonella enterica; procedure, shortened: as §2
Micrococcus flavus [31] = assay: Antimicrobial activity against Micrococcus flavus at 1 umol/disk after 24 hrs by disk diffusion assay; type: functional; procedure, shortened: as §3
Staphylococcus aureus [32] = assay: Antimicrobial activity against Staphylococcus aureus after 24 hrs by microdilution technique; type: functional; procedure, shortened: as §2

SMILES	inhibition zone (IZ) (Enterobacter cloacae [1]) [millimeter]	MBC (Listeria monocytogenes [2]) [µM]	MIC (Listeria monocytogenes [2]) [µM]	inhibition zone (IZ) (Pseudomonas aeruginosa [3])	inhibition zone (IZ) (Escherichia coli [4])	inhibition zone (IZ) (Bacillus cereus [5])	inhibition zone (IZ) (Staphylococcus aureus [7])	inhibition zone (IZ) (Listeria monocytogenes [8]) [millimeter]	inhibition zone (IZ) (Listeria monocytogenes [9])	inhibition zone (IZ) (Bacillus cereus [10])	inhibition zone (IZ) (Enterobacter cloacae [12])	inhibition zone (IZ) (Salmonella typhimurium [13])	inhibition zone (IZ) (Pseudomonas aeruginosa [14])	inhibition zone (IZ) (Staphylococcus aureus [15])	inhibition zone (IZ) (Escherichia coli [16])	MBC (Escherichia coli [18]) [µM]	MIC (Escherichia coli [18]) [µM]	inhibition zone (IZ) (Micrococcus flavus [19])	inhibition zone (IZ) (Pseudomonas aeruginosa [20])	MBC (Pseudomonas aeruginosa [21]) [µM]	other results
O=C(/C=C/c1ccc([N+](=O)[O-])cc1)c1ccc(Nc2nc(Nc3ccccc3)nc(Nc3ccccc3)n2)cc1	0.09	756 (≈ 400 µg/mL)	378 (≈ 200 µg/mL)	inactive	0.03 millimeter	inactive	inactive	0.07	inactive	inactive	inactive	inactive	inactive	inactive	inactive	378 (≈ 200 µg/mL)	189 (≈ 100 µg/mL)	0.05 millimeter	inactive	756 (≈ 400 µg/mL)	inhibition zone (IZ) (Salmonella typhimurium [6]): 0.08 millimeter; zone of inhibition at 10 µg/disc (Escherichia coli [11]; read-out: IZ): 6 mm; inhibition zone (IZ) (Micrococcus flavus [17]): inactive; MIC (Pseudomonas aeruginosa [21]): 378 µM (≈ 200 µg/mL); inhibition zone (IZ) (Salmonella typhimurium [22]): inactive; inhibition zone (IZ) (Enterobacter cloacae [23]): inactive; MBC (Micrococcus flavus [24]): 378 µM (≈ 200 µg/mL); MIC (Micrococcus flavus [24]): 189 µM (≈ 100 µg/mL); inhibition zone (IZ) (Listeria monocytogenes [25]): inactive; inhibition zone (IZ) (Staphylococcus aureus [26]): inactive; inhibition zone (IZ) (Bacillus cereus [27]): inactive; MBC (Enterobacter cloacae [28]): 378 µM (≈ 200 µg/mL); MIC (Enterobacter cloacae [28]): 189 µM (≈ 100 µg/mL); MBC (Bacillus cereus [29]): 378 µM (≈ 200 µg/mL); MIC (Bacillus cereus [29]): 189 µM (≈ 100 µg/mL); MBC (Salmonella typhimurium [30]): 756 µM (≈ 400 µg/mL); MIC (Salmonella typhimurium [30]): 378 µM (≈ 200 µg/mL); inhibition zone (IZ) (Micrococcus flavus [31]): inactive; MBC (Staphylococcus aureus [32]): 756 µM (≈ 400 µg/mL); MIC (Staphylococcus aureus [32]): 378 µM (≈ 200 µg/mL)
CC(=O)N1N=C(c2ccc(Nc3nc(Nc4ccccc4)nc(Nc4ccccc4)n3)cc2)CC1c1cccs1 (stereo not given)	0.1	732 (≈ 400 µg/mL)	732 (≈ 400 µg/mL)	inactive	inactive	inactive	inactive	0.08	inactive	inactive	inactive	inactive	inactive	inactive	inactive	376 (≈ 206 µg/mL)	188 (≈ 103 µg/mL)	inactive	inactive	732 (≈ 400 µg/mL)	inhibition zone (IZ) (Salmonella typhimurium [6]; Salmonella enterica subsp. enterica serovar Typhimurium): inactive; inhibition zone (IZ) (Escherichia coli [11]): inactive; inhibition zone (IZ) (Micrococcus flavus [17]): inactive; MIC (Pseudomonas aeruginosa [21]): 376 µM (≈ 206 µg/mL); inhibition zone (IZ) (Salmonella typhimurium [22]): inactive; inhibition zone (IZ) (Enterobacter cloacae [23]): inactive; MBC (Micrococcus flavus [24]): 376 µM (≈ 206 µg/mL); MIC (Micrococcus flavus [24]): 188 µM (≈ 103 µg/mL); inhibition zone (IZ) (Listeria monocytogenes [25]): inactive; inhibition zone (IZ) (Staphylococcus aureus [26]): inactive; inhibition zone (IZ) (Bacillus cereus [27]): 0.08 millimeter; MBC (Enterobacter cloacae [28]): 732 µM (≈ 400 µg/mL); MIC (Enterobacter cloacae [28]): 732 µM (≈ 400 µg/mL); MBC (Bacillus cereus [29]): 376 µM (≈ 206 µg/mL); MIC (Bacillus cereus [29]): 188 µM (≈ 103 µg/mL); MBC (Salmonella typhimurium [30]): 732 µM (≈ 400 µg/mL); MIC (Salmonella typhimurium [30]): 376 µM (≈ 206 µg/mL); inhibition zone (IZ) (Micrococcus flavus [31]): inactive; MBC (Staphylococcus aureus [32]): 732 µM (≈ 400 µg/mL); MIC (Staphylococcus aureus [32]): 376 µM (≈ 206 µg/mL)
CC(=O)N1N=C(c2ccc(Nc3nc(Nc4ccccc4)nc(Nc4ccccc4)n3)cc2)CC1c1ccc([N+](=O)[O-])cc1 (stereo not given)	0.09	684 (≈ 401 µg/mL)	684 (≈ 401 µg/mL)	inactive	inactive	inactive	inactive	0.09	inactive	inactive	inactive	inactive	inactive	inactive	inactive	342 (≈ 200 µg/mL)	171 (≈ 100 µg/mL)	0.07 millimeter	inactive	684 (≈ 401 µg/mL)	inhibition zone (IZ) (Salmonella typhimurium [6]): 0.1 millimeter; inhibition zone (IZ) (Escherichia coli [11]): inactive; zone of inhibition at 10 µg/disc (Micrococcus flavus [17]; read-out: IZ): 10 mm; MIC (Pseudomonas aeruginosa [21]): 684 µM (≈ 401 µg/mL); inhibition zone (IZ) (Salmonella typhimurium [22]): inactive; inhibition zone (IZ) (Enterobacter cloacae [23]): inactive; MBC (Micrococcus flavus [24]): 342 µM (≈ 200 µg/mL); MIC (Micrococcus flavus [24]): 171 µM (≈ 100 µg/mL); inhibition zone (IZ) (Listeria monocytogenes [25]): inactive; inhibition zone (IZ) (Staphylococcus aureus [26]): inactive; inhibition zone (IZ) (Bacillus cereus [27]): 0.1 millimeter; MBC (Enterobacter cloacae [28]): 684 µM (≈ 401 µg/mL); MIC (Enterobacter cloacae [28]): 684 µM (≈ 401 µg/mL); MBC (Bacillus cereus [29]): 171 µM (≈ 100 µg/mL); MIC (Bacillus cereus [29]): 85 µM (≈ 49.8 µg/mL); MBC (Salmonella typhimurium [30]): 684 µM (≈ 401 µg/mL); MIC (Salmonella typhimurium [30]): 684 µM (≈ 401 µg/mL); inhibition zone (IZ) (Micrococcus flavus [31]): 0.04 millimeter; MBC (Staphylococcus aureus [32]): 342 µM (≈ 200 µg/mL); MIC (Staphylococcus aureus [32]): 171 µM (≈ 100 µg/mL)
